Here are results for 1 compound from PMC10583834 (Chemical Research in Toxicology, 2023).

The subject of one data set is women. The settings on record: cited from earlier work.
The target in the next data set is T1, recombinant CYP2B6 (Homo sapiens, UniProt P20813).
T1 sequence (P20813 1-491): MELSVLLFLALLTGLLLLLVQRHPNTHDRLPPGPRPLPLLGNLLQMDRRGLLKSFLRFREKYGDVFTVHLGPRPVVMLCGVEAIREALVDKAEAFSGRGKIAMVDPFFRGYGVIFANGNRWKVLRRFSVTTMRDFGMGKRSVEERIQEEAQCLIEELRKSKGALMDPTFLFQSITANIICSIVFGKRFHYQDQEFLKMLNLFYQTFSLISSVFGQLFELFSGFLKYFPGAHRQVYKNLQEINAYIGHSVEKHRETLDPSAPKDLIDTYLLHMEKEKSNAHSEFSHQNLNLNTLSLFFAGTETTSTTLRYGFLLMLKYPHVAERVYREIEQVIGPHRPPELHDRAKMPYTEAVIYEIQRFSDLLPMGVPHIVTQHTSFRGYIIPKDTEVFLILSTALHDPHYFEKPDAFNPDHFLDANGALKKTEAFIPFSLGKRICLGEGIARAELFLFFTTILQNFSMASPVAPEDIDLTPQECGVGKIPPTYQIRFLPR
The data set can be described thus: Glutathione trapping and metabolite formation with recombinant CYP2B6. It counts as in vitro ADME. The following applies: recombinant CYP2B6 100 pmol/mL, 1 mM GSH, 60 min. The method in brief: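 Test compound at 50 or 100 μM was incubated with recombinant CYP2B6 (100 pmol/mL) in 100 mM potassium phosphate pH 7.4, 3 mM MgCl2 and 1 mM reduced GSH. Reactions were started with NADPH-regenerating mix, with no-NADPH controls, for 60 min. Methanol stop contained 1 μM 4OH-MDZ internal standard. Samples were centrifuged 20 min at 2000 × g, 4 °C. Supernatants were analysed by LC-UV(280 nm)-MS for metabolites and GSH adducts.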

The next data set concerns CYP3A4. The settings on record: CYP3A4 inactivation in human liver microsomes; cited from earlier work.

For the compound `Cc1ccnc2c1NC(=O)c1cccnc1N2C1CC1` [NVP, Nevirapine], the “Increased risk for severe rash reactions in women” value in the data set with women is 7 fold. For the same compound, the GSH metabolite formation result on recombinant CYP2B6 is reported as “no GSH metabolite was detected”. In addition, the Ki with CYP3A4 is […].
